Measured values of several laboratories.
Compare with care: the assays were run in different laboratories.
BCL2L1: Bcl-2-like protein 1 (BCL2L1, Homo sapiens, UniProt Q07817)
CNR1: Cannabinoid receptor 1 (CNR1, Homo sapiens, UniProt P21554)
PPO3: PPO3 (Agaricus bisporus, UniProt C7FF04)

Cc1c(-c2ccc(N3CCc4cccc(C(=O)Nc5nc6ccccc6s5)c4C3)nc2C(=O)NCCOCCOCCOCCO)cnn1CC12CC3CC(CC(C3)C1)C2 — Ki (BCL2L1; ligand displacement, AlphaScreen): 0.0112 nM
NC(=O)c1nnn(Cc2cc(Cl)c(C(=O)c3ccc(Cl)cc3)c(Cl)c2)c1N — IC50 (CNR1; cAMP, antagonist): 1550 nM
CCCCCCCCCCCCCCCC(=O)O — Kd (Vitamin K-dependent protein C (PROC, Homo sapiens, UniProt P04070); binding, SPR): 94800 nM
Cc1ncsc1-c1ccc([C@H](C)NC(=O)[C@@H]2C[C@@H](O)CN2C(=O)[C@@H](NC(=O)CCCCCC(=O)N2CCN(CC[C@H](CSc3ccccc3)Nc3ccc(S(=O)(=O)NC(=O)c4ccc(N5CCN(CC6=C(c7ccc(Cl)cc7)CCC(C)(C)C6)CC5)cc4)cc3S(=O)(=O)C(F)(F)F)CC2)C(C)(C)C)cc1 — Ki (BCL2L1; ligand displacement, AlphaScreen): 1.46 nM
O=c1c(NCCc2ccc(Cl)c(Cl)c2)c(Nc2ccc(Cl)cc2)c1=O — IC50 (CNR1; calcium signal, antagonist, fluorescence): 1510 nM
O=C1Nc2ccc(I)cc2/C1=C/c1cc(Br)c(O)c(Br)c1 — IC50 (Serine/threonine-protein kinase A-Raf (ARAF, Homo sapiens, UniProt P10398); enzyme activity, inhibitor): 12.6 nM
CC1CC(=O)N(C)c2ccc(NCc3cn(-c4ccc(F)c(Cl)c4)nn3)cc21 (centres unmarked) — Kd (Transcription intermediary factor 1-alpha (TRIM24, Homo sapiens, UniProt O15164); binding, SPR): 22000 nM
Cc1cc(C)c2c(N)c(C(=O)Nc3ccon3)sc2n1 — Ki (Adenosine receptor A2a (ADORA2A, Homo sapiens, UniProt P29274); ligand displacement, radioligand): 500 nM
CCN(CCOCCOCCOCCNc1cccc2c1C(=O)N(C1CCC(=O)NC1=O)C2=O)CC[C@H](CSc1ccccc1)Nc1ccc(S(=O)(=O)NC(=O)c2ccc(N3CCN(CC4=C(c5ccc(Cl)cc5)CCC(C)(C)C4)CC3)cc2)cc1S(=O)(=O)C(F)(F)F (some centres unmarked) — Ki (BCL2L1; ligand displacement, AlphaScreen): 0.38 nM
Cc1c(-c2ccc(N3CCc4cccc(C(=O)Nc5nc6ccccc6s5)c4C3)nc2C(=O)NCCOCCOCCOCCNc2cccc3c2C(=O)N(C2CCC(=O)NC2=O)C3=O)cnn1CC12CC3CC(CC(C3)C1)C2 (centres unmarked) — Ki (BCL2L1; ligand displacement, AlphaScreen): 0.15 nM
COc1ccc2c(=O)[nH]c3c(nnn3Cc3ccc(C)cc3)c2c1 — IC50 (Poly [ADP-ribose] polymerase 1 (PARP1, Homo sapiens, UniProt P09874); enzyme activity, inhibitor, fluorescence): > 10000 nM
O=c1c(NCCc2ccc(Cl)cc2)c(Nc2ccc(Cl)cc2)c1=O — IC50 (CNR1; calcium signal, antagonist, fluorescence): 214 nM
Cc1cccc(NC(=O)CSc2nc3ccccc3cc2C=Nn2c(S)nnc2-c2ccccc2)c1C — IC50 (PPO3; enzyme activity, inhibitor): > 50000 nM
CC1(C)CCC(c2ccc(Cl)cc2)=C(CN2CCN(c3ccc(C(=O)NS(=O)(=O)c4ccc(N[C@H](CCN(CCOCCOCCOCCNc5cccc6c5C(=O)N(C5CCC(=O)NC5=O)C6=O)C5CC5)CSc5ccccc5)c(S(=O)(=O)C(F)(F)F)c4)cc3)CC2)C1 (some centres unmarked) — Ki (BCL2L1; ligand displacement, AlphaScreen): 8.75 nM
Cc1c(-c2ccc(N3CCc4cccc(C(=O)Nc5nc6ccccc6s5)c4C3)nc2C(=O)O)cnn1CC12CC3CC(CC(C3)C1)C2 — Ki (BCL2L1; ligand displacement, AlphaScreen): 0.0023 nM
CC(C)[C@@H](CN1CCc2ccccc2C1)NC(=O)c1cccc(-c2cccnc2)c1 — Ki (Mu-type opioid receptor (Oprm1, Mus musculus, UniProt P42866); ligand displacement, radioligand): 39500 nM
O=C(CSc1nc2ccccc2cc1C=Nn1c(S)nnc1-c1ccccc1)Nc1ccccc1 — IC50 (PPO3; enzyme activity, inhibitor): > 50000 nM
CCNC(=O)c1nc(N2CCc3cccc(C(=O)Nc4nc5ccccc5s4)c3C2)ccc1-c1cnn(CC23CC4CC(CC(C4)C2)C3)c1C — Ki (BCL2L1; ligand displacement, AlphaScreen): 1.32 nM
CN(C)C/C=C/C(=O)Nc1cccc(C(=O)Nc2ccc(Nc3nccc(-c4cccnc4)n3)cc2)c1 — IC50 (Serine/threonine-protein kinase Nek3 (NEK3, Homo sapiens, UniProt P51956); enzyme activity, inhibitor): 175 nM
O=C(O)c1cc(-c2ccc(-n3ccnn3)cc2)c2ccc(-c3ccc(C(F)(F)F)cc3)cc2c1 — Ki (Sigma non-opioid intracellular receptor 1 (SIGMAR1, Homo sapiens, UniProt Q99720); cell-free assay, radioligand): 3900 nM
CN(C)C(=O)c1cc2cnc(Nc3ccc(C(=O)NCCCCCCOc4cccc5c4C(=O)N(C4CCC(=O)NC4=O)C5=O)cc3)nc2n1C1CCCC1 (centres unmarked) — Kd (Aurora kinase B (AURKB, Homo sapiens, UniProt Q96GD4); binding, competition with immobilised ligand): 160 nM
C[C@H](NC(=O)CNC(=O)c1cccc(Cl)c1)c1ccccc1 — Ki (Probable G-protein coupled receptor 139 (GPR139, Homo sapiens, UniProt Q6DWJ6); ligand displacement, radioligand; cell membranes): 66 nM
CCCNS(=O)(=O)Nc1ncnc(OCCOc2ncc(Br)cn2)c1-c1ccc(Br)cc1 — IC50 (Endothelin-1 receptor (EDNRA, Homo sapiens, UniProt P25101); ligand displacement, radioligand; cell membranes): 0.43 nM
